ChEMBL document CHEMBL4033790, “Design and Synthesis of Novel Deuterated Ligands Functionally Selective for the γ-Aminobutyric Acid Type A Receptor (GABAAR) α6 Subtype with Improved Metabolic Stability and Enhanced Bioavailability” (J Med Chem, 2018)

Experiments:
[1] = system: Mus musculus; experiment: Neurotoxicity in Swiss Webster mouse assessed as induction of motor impairment at 5 mg/kg administered via oral gavage measured after 10 to 60 mins by rotarod method; assay type: toxicity, organism-based; conditions: in vivo
Summary of the method: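 Female Swiss Webster mice were given diazepam 5 mg/kg by oral gavage as the positive control. Rotarod performance was tested 10, 30 and 60 min after dosing.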

[2] = system: Liver; experiment: Half life in mouse liver microsomes at 10 uM by LC-MS/MS analysis; assay type: ADME, microsome
Summary of the method: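 Compound at 10 μM final was preincubated 5 min at 37 °C with NADPH regenerating system in phosphate buffer, pH 7.4. Human or mouse liver microsomes (0.5 mg/mL protein) were added to start the reaction. Samples were taken at 0 (no microsomes) and 10–60 min and measured by LC-MS/MS against an internal standard. Half-life = 0.693/k, with k the slope of ln peak-area ratio versus time. Three experiments, each in duplicate.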

[3] = Metabolic stability in mouse liver microsomes assessed as parent compound remaining at 10 uM after 60 mins by LC-MS analysis; assay type: ADME, microsome; conditions: read-out: Stability
Summary of the method: (§1)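 The 60 min samples of the microsomal incubation (10 μM compound, human or mouse liver microsomes at 0.5 mg/mL, NADPH regenerating system, 37 °C) were analysed by LC-MS. Detection used SIM mode with dual ESI/APCI ionization, calibrated to the retention times and masses of the parent and its O-demethylated metabolites. Peak intensities were measured.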

[4] = system: HEK-293T; experiment: Cytotoxicity against HEK293T cells assessed as reduction in cell viability up to 400 uM after 48 hrs by CellTiter-Glo assay; assay type: cell-based; conditions: human
Summary of the method: (§2)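 HEK293T and HepG2 cells grown in high-glucose DMEM with non-essential amino acids, 10 mM HEPES, penicillin/streptomycin and 10% heat-inactivated FBS. Cells were harvested with trypsin and plated; compound was pin-transferred 3 h later. Incubation was 48 h, then CellTiter-Glo luminescence was read. Controls were DMSO (negative) and a cytotoxic aminoketone (positive). Quadruplicates, three independent runs, normalized to controls, nonlinear regression.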

[5] = system: Mus musculus; experiment: Neurotoxicity in Swiss Webster mouse assessed as induction of motor impairment at 40 mg/kg administered via oral gavage measured after 10 to 60 mins by rotarod method; assay type: toxicity, organism-based; conditions: in vivo
Summary of the method: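 Female mice were given a single oral gavage dose of 40 mg/kg, either in 50% PBS/40% propylene glycol/10% DMSO or, for poorly soluble compounds, in 2% polyethylene glycol plus 2.5% hydroxymethyl cellulose. Rotarod performance was tested 10, 30 and 60 min after dosing, with diazepam 5 mg/kg as positive control.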

[6] = molecular target: Voltage-gated inwardly rectifying potassium channel KCNH2 (Homo sapiens, UniProt Q12809); experiment: Displacement of [3H]-dofetilide from human ERG expressed in HEK cell membranes at >10 uM after 60 to 90 mins by scintillation counting
Sequence of Voltage-gated inwardly rectifying potassium channel KCNH2 (Q12809 whole entry): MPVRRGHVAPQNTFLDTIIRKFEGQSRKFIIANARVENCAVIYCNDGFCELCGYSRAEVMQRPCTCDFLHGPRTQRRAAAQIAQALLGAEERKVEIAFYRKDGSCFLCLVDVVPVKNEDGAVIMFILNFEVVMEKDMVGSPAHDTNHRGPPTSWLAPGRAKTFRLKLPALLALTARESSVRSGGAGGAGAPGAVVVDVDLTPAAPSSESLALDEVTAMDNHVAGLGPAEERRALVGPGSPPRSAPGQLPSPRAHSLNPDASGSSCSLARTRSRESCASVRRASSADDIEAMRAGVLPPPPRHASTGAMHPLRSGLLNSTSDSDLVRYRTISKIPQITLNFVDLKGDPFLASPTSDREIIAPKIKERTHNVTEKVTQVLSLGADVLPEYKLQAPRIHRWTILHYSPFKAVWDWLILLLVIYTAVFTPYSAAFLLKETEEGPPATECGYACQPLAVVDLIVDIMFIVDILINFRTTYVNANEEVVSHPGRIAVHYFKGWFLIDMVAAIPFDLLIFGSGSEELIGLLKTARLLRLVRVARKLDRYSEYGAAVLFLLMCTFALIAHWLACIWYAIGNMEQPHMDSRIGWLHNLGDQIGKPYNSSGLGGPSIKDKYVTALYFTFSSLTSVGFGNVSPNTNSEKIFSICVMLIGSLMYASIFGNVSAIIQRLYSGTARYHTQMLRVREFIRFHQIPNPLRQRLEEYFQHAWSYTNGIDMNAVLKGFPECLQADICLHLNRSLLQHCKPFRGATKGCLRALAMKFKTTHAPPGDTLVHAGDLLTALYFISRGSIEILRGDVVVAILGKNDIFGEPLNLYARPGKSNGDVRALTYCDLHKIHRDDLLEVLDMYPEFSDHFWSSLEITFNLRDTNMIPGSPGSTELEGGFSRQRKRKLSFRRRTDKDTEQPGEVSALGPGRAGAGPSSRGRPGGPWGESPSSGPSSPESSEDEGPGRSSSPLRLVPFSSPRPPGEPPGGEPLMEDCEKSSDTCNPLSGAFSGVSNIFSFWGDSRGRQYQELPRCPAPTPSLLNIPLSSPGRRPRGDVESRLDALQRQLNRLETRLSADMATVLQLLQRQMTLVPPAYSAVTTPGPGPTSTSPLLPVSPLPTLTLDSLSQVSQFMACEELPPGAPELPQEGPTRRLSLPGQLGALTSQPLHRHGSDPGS

[7] = system: HepG2; experiment: Cytotoxicity against human HepG2 cells assessed as reduction in cell viability up to 400 uM after 48 hrs by CellTiter-Glo assay; assay type: cell-based; conditions: hepg2, 48 h; summary of the method: as §2
[8] = Drug metabolism in human liver microsomes assessed as CYP450 mediated-O-demethylated 8-chloro-2-(3-hydroxyphenyl)-2H-pyrazolo[4,3-c]quinolin-3(5H)-one metabolite formation after 60 mins by LC-MS analysis; assay type: ADME; conditions: 1 h
Summary of the method: (§3)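 The 60-min samples from the human or mouse liver microsome incubations (10 µM compound, 0.5 mg/mL protein, NADPH regenerating system, 37 °C, pH 7.4) were run on LC-MS in SIM mode with dual ESI/APCI ionization. The method was calibrated to each component's retention time and mass, and the peak intensities of the parent and O-demethylated metabolites were measured.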

[9] = Drug metabolism in mouse liver microsomes assessed as CYP450 mediated-O-demethylated 8-chloro-2-(3-hydroxyphenyl)-2H-pyrazolo[4,3-c]quinolin-3(5H)-one metabolite formation after 60 mins by LC-MS analysis; assay type: ADME; conditions: 1 h; summary of the method: as §3
[10] = Metabolic stability in human liver microsomes assessed as parent compound remaining at 10 uM after 60 mins by LC-MS analysis; assay type: ADME, microsome; conditions: read-out: Stability; summary of the method: as §1
[11] = Drug metabolism in human liver microsomes assessed as CYP450 mediated-O-demethylated 2-(6-hydroxy-3-pyridyl)-7-(trideuteriomethoxy)-5H-pyrazolo[4,3-c]quinolin-3-one metabolite formation after 60 mins by LC-MS analysis; assay type: ADME; conditions: 1 h; summary of the method: as §3
[12] = Drug metabolism in mouse liver microsomes assessed as CYP450 mediated-O-demethylated 7-hydroxy-2-(6-methoxypyridin-3-yl)-2H-pyrazolo[4,3-c]quinolin-3(5H)-one metabolite formation after 60 mins by LC-MS analysis; assay type: ADME; conditions: 1 h; summary of the method: as §3
[13] = AUC (0 to 12 hrs) in Wistar rat plasma at 10 mg/kg, ip administered as single dose by HPLC-MS/MS analysis; assay type: ADME, organism-based; set-up: time < 12 hr, dose 10 mg/kg, route intraperitoneal
[14] = Cmax in Wistar rat brain at 10 mg/kg, ip administered as single dose measured at 5 to 720 mins post dose by HPLC-MS/MS analysis; assay type: ADME, organism-based; set-up: dose 10 mg/kg, route intraperitoneal
Summary of the method: (§4)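 Male Wistar rats (250-350 g) given a single 10 mg/kg i.p. dose of a 5 mg/ml suspension in 85% distilled water, 14% propylene glycol, 1% Tween 80. Three rats per time point (5, 20, 60, 180, 720 min). Blood and brain were collected after sacrifice. Drug was recovered by solid phase extraction and quantified by HPLC-MS/MS.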

[15] = Tmax in Wistar rat brain at 10 mg/kg, ip administered as single dose by HPLC-MS/MS analysis; assay type: ADME, organism-based
Summary of the method: (§5)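 Male Wistar rats (250–350 g) received a single i.p. dose of 10 mg/kg as a 5 mg/ml suspension in 85% water, 14% propylene glycol and 1% Tween 80. Three rats per time point were sacrificed at 5, 20, 60, 180 and 720 min for plasma and brain. Samples were cleaned up by solid-phase extraction and quantified by HPLC-MS/MS.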

[16] = Cmax in Wistar rat plasma at 10 mg/kg, ip administered as single dose measured at 5 to 720 mins post dose by HPLC-MS/MS analysis; assay type: ADME, organism-based; set-up: dose 10 mg/kg, route intraperitoneal; summary of the method: as §4
[17] = Terminal elimination half-life in Wistar rat brain at 10 mg/kg, ip administered as single dose by HPLC-MS/MS analysis; assay type: ADME, organism-based; conditions: read-out: beta t1/2 (converted); summary of the method: as §5
[18] = Drug metabolism in mouse liver microsomes assessed as CYP450 mediated-O-demethylated 7-hydroxy-2-(6-hydroxypyridin-3-yl)-2H-pyrazolo[4,3-c]quinolin-3(5H)-one metabolite formation after 60 mins by LC-MS analysis; assay type: ADME; conditions: 1 h; summary of the method: as §3
[19] = Terminal elimination half-life in Wistar rat plasma at 10 mg/kg, ip administered as single dose by HPLC-MS/MS analysis; assay type: ADME, organism-based; conditions: read-out: beta t1/2 (converted); summary of the method: as §5
[20] = Drug metabolism in mouse liver microsomes assessed as CYP450 mediated-O-demethylated 2-(6-hydroxy-3-pyridyl)-7-(trideuteriomethoxy)-5H-pyrazolo[4,3-c]quinolin-3-one metabolite formation after 60 mins by LC-MS analysis; assay type: ADME; conditions: 1 h; summary of the method: as §3
[21] = Tmax in Wistar rat plasma at 10 mg/kg, ip administered as single dose by HPLC-MS/MS analysis; assay type: ADME, organism-based; summary of the method: as §5
[22] = Drug metabolism in human liver microsomes assessed as CYP450 mediated-O-demethylated 7-hydroxy-2-(6-hydroxypyridin-3-yl)-2H-pyrazolo[4,3-c]quinolin-3(5H)-one metabolite formation after 60 mins by LC-MS analysis; assay type: ADME; conditions: 1 h; summary of the method: as §3
[23] = Drug metabolism in human liver microsomes assessed as CYP450 mediated-O-demethylated 7-hydroxy-2-(6-methoxypyridin-3-yl)-2H-pyrazolo[4,3-c]quinolin-3(5H)-one metabolite formation after 60 mins by LC-MS analysis; assay type: ADME; conditions: 1 h; summary of the method: as §3
[24] = system: Brain; experiment: AUC (0 to 12 hrs) in Wistar rat brain at 10 mg/kg, ip administered as single dose by HPLC-MS/MS analysis; assay type: ADME, organism-based; set-up: dose 10 mg/kg, time < 12 hr, route intraperitoneal; conditions: in vivo

CN1C(=O)CN=C(c2ccccc2)c2cc(Cl)ccc21 [DIAZEPAM]
Activity [1]: Toxic

[2H]C([2H])([2H])Oc1cccc(-n2nc3c4cc(Cl)ccc4[nH]cc-3c2=O)c1
t1/2 [2]: 2.8 h
remaining at 1 h, 10 µM [3]: 76.6%
Activity [4]: Non-Toxic
Activity [5]: Non-Toxic
inhibition (INH) [6]: Not Active
Activity [7]: Non-Toxic
Drug metabolism [8]: Metabolite_Detected
Drug metabolism [9]: Metabolite_Detected
remaining at 1 h, 10 µM [10]: 93%

[2H]C([2H])([2H])Oc1ccc2c3nn(-c4ccc(OC)nc4)c(=O)c-3c[nH]c2c1
Drug metabolism [11]: Metabolite_Detected
Drug metabolism [12]: Metabolite_Detected
AUC(0-t) at 12 h [13]: 6020 ng·h/mL
Cmax [14]: 215 ng/g
Tmax [15]: 1.67 h
Cmax [16]: 1250 ng/mL
half-life [17]: 9.07 h
remaining at 1 h, 10 µM [3]: 91.4%
Drug metabolism [18]: Metabolite_Detected
Activity [4]: Non-Toxic
Activity [5]: Non-Toxic
half-life [19]: 18 h
Drug metabolism [20]: Metabolite_Detected
Tmax [21]: 1 h
inhibition (INH) [6]: Not Active
Drug metabolism [22]: Metabolite_Detected
Drug metabolism [23]: Metabolite_Detected
Activity [7]: Non-Toxic
AUC [24]: 1502.14 ng·h/g
remaining at 1 h, 10 µM [10]: 92.3%
